The IC50 is the concentration at which inhibition is half-maximal.

Molecules are shown by their SMILES.

For the first series, the system named is Brain. Briefly: Drug level in Tg2576 beta-APP-Swedish transgenic mouse brain at 200 umol/kg, po. Format: ADME, organism-based. Conditions: in vivo, read-out: Drug uptake. In short, it runs like this: (§1)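 Tg2576 βAPP-Swedish transgenic mice received a single oral dose of 200 µmol/kg. At 3 h after dosing, brain Aβ was measured as percent reduction, and compound concentrations were measured in plasma and brain in nM, reported as mean ± deviation.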
For `C[C@H](CCCN(C)S(C)(=O)=O)N(c1cc(Cl)ccc1CO)S(=O)(=O)c1ccc(Cl)cc1`, the concentration stood at 0.759 µM.
Same read-out and setting: the same measure for `C[C@H](CCCn1cnnn1)N(c1cc(Cl)ccc1CO)S(=O)(=O)c1ccc(Cl)cc1`: 1.16 µM.

The test system of a further series is Plasma. Briefly: Drug level in Tg2576 beta-APP-Swedish transgenic mouse plasma at 200 umol/kg, po. The class given is ADME, organism-based. Conditions: in vivo. The essentials:
as §1
On to `C[C@H](CCCN(C)S(C)(=O)=O)N(c1cc(Cl)ccc1CO)S(=O)(=O)c1ccc(Cl)cc1`, for which the concentration came out at 12.3 µM.
Still for that read-out and setting: the figure for `C[C@H](CCCn1cnnn1)N(c1cc(Cl)ccc1CO)S(=O)(=O)c1ccc(Cl)cc1` is 5.47 µM.

The target of a further series is Gamma-secretase. Kind of series: Inhibition of human gamma secretase in H4 cells assessed as reduction of amyloid beta-40 levels. Format: cell-based.
Conditions: not given
The essentials:
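Cells were plated in 96 wells and allowed to attach. Medium was then replaced with Ultraculture containing compound at a final 1% DMSO, and cells were incubated overnight. Aβ40 in the conditioned medium was measured by sandwich ELISA, using a C-terminal Aβ40-specific monoclonal capture antibody and an HRP-labelled N-terminal Aβ monoclonal antibody for detection.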
With `C[C@H](CCCNS(=O)(=O)c1ccccc1)N(c1cc(Cl)ccc1CO)S(=O)(=O)c1ccc(Cl)cc1`, the IC50 is 7.4 nM.
Still for that read-out and setting: the figure for `CCC(=O)NCCC[C@@H](C)N(c1cc(Cl)ccc1CO)S(=O)(=O)c1ccc(Cl)cc1` is 13 nM.
With `C=C(Cl)CN(c1cc(Cl)ccc1CO)S(=O)(=O)c1ccc(C)cc1`, the IC50 is 850 nM.
The same measure, in the same setting: the figure for `C[C@H](CCCN1CCCS1(=O)=O)N(c1cc(Cl)ccc1CO)S(=O)(=O)c1ccc(Cl)cc1` is 1.1 nM; for `CNCCC[C@@H](C)N(c1cc(Cl)ccc1CO)S(=O)(=O)c1ccc(Cl)cc1` it is 262 nM; for `C[C@H](CCCN1CCOCC1)N(c1cc(Cl)ccc1CO)S(=O)(=O)c1ccc(Cl)cc1` it is 3.1 nM.
Still for that read-out and setting: the figure for `C[C@H](CCCN1CCN(C)CC1)N(c1cc(Cl)ccc1CO)S(=O)(=O)c1ccc(Cl)cc1` is 29 nM; for `C[C@H](CCCNC=O)N(c1cc(Cl)ccc1CO)S(=O)(=O)c1ccc(Cl)cc1` it is 5.1 nM.
For the compound `Cc1nnn(CCC[C@@H](C)N(c2cc(Cl)ccc2CO)S(=O)(=O)c2ccc(Cl)cc2)n1`, the IC50 worked out at 6.1 nM.
As for `C[C@H](CCCn1nnnc1-c1ccccc1)N(c1cc(Cl)ccc1CO)S(=O)(=O)c1ccc(Cl)cc1`, the IC50 was found to be 15 nM.
On the same count and under the same terms, the same measure for `C[C@H](CCCn1nccn1)N(c1cc(Cl)ccc1CO)S(=O)(=O)c1ccc(Cl)cc1`: 12 nM; for `CC(C)C(=O)NCCC[C@@H](C)N(c1cc(Cl)ccc1CO)S(=O)(=O)c1ccc(Cl)cc1`: 14 nM.
On the same count and under the same terms, the figure for `C[C@H](CCCN(C)S(C)(=O)=O)N(c1cc(Cl)ccc1CO)S(=O)(=O)c1ccc(Cl)cc1` is 0.32 nM.
For the compound `Cc1nnnn1CCC[C@@H](C)N(c1cc(Cl)ccc1CO)S(=O)(=O)c1ccc(Cl)cc1`, the IC50 stood at 0.75 nM.
Same read-out and setting: the figure for `C[C@H](CCCNC(=O)CCc1ccccc1)N(c1cc(Cl)ccc1CO)S(=O)(=O)c1ccc(Cl)cc1` is 72 nM; for `C[C@H](CCCn1cncn1)N(c1cc(Cl)ccc1CO)S(=O)(=O)c1ccc(Cl)cc1` it is 4.8 nM.
On to `C[C@H](CCCn1nnc(N(C)C)n1)N(c1cc(Cl)ccc1CO)S(=O)(=O)c1ccc(Cl)cc1`, for which the IC50 was 5.6 nM.
As to `C[C@H](CCCNC(=O)Cc1ccccc1)N(c1cc(Cl)ccc1CO)S(=O)(=O)c1ccc(Cl)cc1`, the IC50 amounted to 26 nM.
On the same count and under the same terms, the same measure for `COCC(=O)NCCC[C@@H](C)N(c1cc(Cl)ccc1CO)S(=O)(=O)c1ccc(Cl)cc1`: 6.9 nM.
The same measure, in the same setting: the figure for `C[C@H](CCCNC1CCCO1)N(c1cc(Cl)ccc1CO)S(=O)(=O)c1ccc(Cl)cc1` (stereo partly specified) is 29 nM.
Still for that read-out and setting: the figure for `C[C@H](CCCNC(=O)CO)N(c1cc(Cl)ccc1CO)S(=O)(=O)c1ccc(Cl)cc1` is 8.1 nM; for `C[C@H](CCCn1cccn1)N(c1cc(Cl)ccc1CO)S(=O)(=O)c1ccc(Cl)cc1` it is 18 nM; for `C[C@H](CCCn1nnc(-c2ccccc2)n1)N(c1cc(Cl)ccc1CO)S(=O)(=O)c1ccc(Cl)cc1` it is 61 nM.
For `C[C@H](CCCn1ccnn1)N(c1cc(Cl)ccc1CO)S(=O)(=O)c1ccc(Cl)cc1`, the IC50 is 0.9 nM.
With `C[C@H](CCCNC(=O)[C@H](O)c1ccccc1)N(c1cc(Cl)ccc1CO)S(=O)(=O)c1ccc(Cl)cc1`, the half-inhibitory concentration (IC50) was 1.6 nM.
On the same count and under the same terms, the same measure for `C[C@H](CCCN(C)C)N(c1cc(Cl)ccc1CO)S(=O)(=O)c1ccc(Cl)cc1`: 6.5 nM; for `C[C@H](CCCNC(=O)c1ccccc1)N(c1cc(Cl)ccc1CO)S(=O)(=O)c1ccc(Cl)cc1`: 15 nM; for `C[C@H](CCCN1CCCCC1)N(c1cc(Cl)ccc1CO)S(=O)(=O)c1ccc(Cl)cc1`: 50 nM.
Still for that read-out and setting: the same measure for `C[C@H](CCCn1nnnc1N(C)C)N(c1cc(Cl)ccc1CO)S(=O)(=O)c1ccc(Cl)cc1`: 0.53 nM.
Regarding `CCC[C@@H](C)N(c1cc(Cl)ccc1CO)S(=O)(=O)c1ccc(Cl)cc1`, the IC50 was found to be 5 nM.
Still for that read-out and setting: the figure for `CC(=O)NCCC[C@@H](C)N(c1cc(Cl)ccc1CO)S(=O)(=O)c1ccc(Cl)cc1` is 7.3 nM.
For the compound `C[C@H](CCCn1ncnn1)N(c1cc(Cl)ccc1CO)S(=O)(=O)c1ccc(Cl)cc1`, the IC50 was found to be 1.2 nM.
The same measure, in the same setting: the figure for `C[C@H](CCCNS(C)(=O)=O)N(c1cc(Cl)ccc1CO)S(=O)(=O)c1ccc(Cl)cc1` is 0.23 nM; for `C[C@H](CCCn1ccnc1)N(c1cc(Cl)ccc1CO)S(=O)(=O)c1ccc(Cl)cc1` it is 11 nM; for `C[C@H](CCCNc1ccccc1)N(c1cc(Cl)ccc1CO)S(=O)(=O)c1ccc(Cl)cc1` it is 36 nM.
Still for that read-out and setting: the figure for `C[C@H](CCCN1CCc2ccccc2C1)N(c1cc(Cl)ccc1CO)S(=O)(=O)c1ccc(Cl)cc1` is 84 nM.
As to `C[C@H](CCCN)N(c1cc(Cl)ccc1CO)S(=O)(=O)c1ccc(Cl)cc1`, the IC50 was 288 nM.
On the same count and under the same terms, the same measure for `C[C@H](CCCn1cnnn1)N(c1cc(Cl)ccc1CO)S(=O)(=O)c1ccc(Cl)cc1`: 0.51 nM; for `C[C@H](CCCNC(=O)[C@@H](O)c1ccccc1)N(c1cc(Cl)ccc1CO)S(=O)(=O)c1ccc(Cl)cc1`: 2.9 nM.

The test system of the next series is Mus musculus. Kind of series: Reduction of amyloid beta levels in Tg2576 beta-APP-Swedish transgenic mouse at 200 umol/kg, po after 3 hrs. Format: functional. More on the design: scale not given: the % may be the effect or the level left.
Conditions: not given
The essentials: as §1
In turn, `C[C@H](CCCN(C)S(C)(=O)=O)N(c1cc(Cl)ccc1CO)S(=O)(=O)c1ccc(Cl)cc1` returned an Activity of 27%.
On the same count and under the same terms, the figure for `C[C@H](CCCn1cnnn1)N(c1cc(Cl)ccc1CO)S(=O)(=O)c1ccc(Cl)cc1` is 41%.

In the next series the test system is Mus musculus. Kind of series: Reduction of amyloid beta levels in Tg2576 beta-APP-Swedish transgenic mouse at 500 umol/kg, po after 3 hrs. Format: functional. The arrangement: scale not given: the % may be the effect or the level left.
Conditions: not given
`CCC[C@@H](C)N(c1cc(Cl)ccc1CO)S(=O)(=O)c1ccc(Cl)cc1` gave an Activity of 25%.

(Values after ChEMBL document CHEMBL1140782, “Nitrogen-appended N-alkylsulfonamides as inhibitors of gamma-secretase” (Bioorg Med Chem Lett, 2008).)
